Results gathered from unrelated publications.
Compare with care: the assays were run in different laboratories.
Target: Testis-specific serine/threonine-protein kinase 1 (TSSK1B, Homo sapiens, UniProt Q9BXA7)
Sequence (Q9BXA7 1-367, as in one of the studies): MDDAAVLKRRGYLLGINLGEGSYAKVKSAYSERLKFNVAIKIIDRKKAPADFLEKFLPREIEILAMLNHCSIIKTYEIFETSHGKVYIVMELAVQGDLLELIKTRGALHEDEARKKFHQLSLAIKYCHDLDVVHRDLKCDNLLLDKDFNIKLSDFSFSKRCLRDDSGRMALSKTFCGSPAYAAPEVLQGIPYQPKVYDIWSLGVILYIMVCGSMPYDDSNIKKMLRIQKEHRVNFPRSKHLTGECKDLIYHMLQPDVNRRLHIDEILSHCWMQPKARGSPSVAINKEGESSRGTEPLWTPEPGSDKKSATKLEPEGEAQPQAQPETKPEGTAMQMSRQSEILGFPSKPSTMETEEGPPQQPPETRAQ

Structure (SMILES)	read-out	action	method	concentration	quantity	result
FC(F)(F)c1ccc2c(c1)nc(-c1cccnc1)n2C1CC1	cell-free assay		competition with immobilised ligand	1 µM	remaining binding	100%
CCN(CC)CCNC(=O)c1c(C)[nH]c(/C=C2\C(=O)Nc3ccc(F)cc32)c1C	enzyme activity	inhibitor		0.3 µM	inhibition	-1%
O=C1NC(=O)c2cc(Nc3ccc(F)cc3)c(Nc3ccc(F)cc3)cc21	cell-free assay			0.5 µM	remaining signal	90.2%
COc1cc(/C=C/C(=O)CC(=O)/C=C/c2ccc(O)c(OC)c2)ccc1O	enzyme activity	inhibitor		1 µM	activity vs control	106%
Cc1nc(N2CC[C@@H](O)C2)ncc1-c1cc(C(F)(F)F)cc2[nH]ncc12	binding		competition with immobilised ligand	1 µM	remaining binding	98%
O=C(Nc1cnn(-c2csc(C(=O)NC3COC3)c2)c1)Nc1c(F)cccc1Cl	enzyme activity	inhibitor		5 µM	remaining activity	107%
CC(=O)C1=C(C)N(c2cccc(C(F)(F)F)c2)C(=O)N[C@@H]1c1ccc(C#N)nc1	cell-free assay		competition with immobilised ligand	1 µM	remaining binding	100%
CC(C)(C)c1nc2c(s1)c1nc(N)ncc1c1ccc(NS(=O)(=O)c3c(F)cccc3F)c(F)c12	enzyme activity	inhibitor	radiometric	1 µM	remaining activity	88%
Cc1ccc(C(=O)Nc2ccc(CN3CCN(C)CC3)c(C(F)(F)F)c2)cc1C#Cc1cnc2cccnn12	enzyme activity	inhibitor		23.5 nM	remaining activity	83%
N#CCCc1ccc2c(c1)-c1[nH]c3ccc([N+](=O)[O-])cc3c1CC(=O)N2	cell-free assay			0.5 µM	remaining signal	59.2%
CNc1cccc2cc(C(=O)Nc3ccc(C(=O)O)cc3)c(=O)[nH]c12	enzyme activity	inhibitor		10 µM	inhibition	2.1%
Cc1sc(C(=O)NC2COC2)cc1-n1cc(NC(=O)Nc2c(F)cccc2Cl)cn1	enzyme activity	inhibitor		10 µM	remaining activity	103%
CCOCCn1cc(C(=O)Nc2ccc(-n3nc(-c4cccnc4)cc3C(F)(F)F)cn2)ccc1=O	cell-free assay		competition with immobilised ligand	1 µM	remaining binding	100%
Cc1ccc(Nc2nccc(N(C)c3ccc4c(C)n(C)nc4c3)n2)cc1S(N)(=O)=O	enzyme activity	inhibitor		0.3 µM	inhibition	-1%
COc1cc2ncnc(Nc3ccc(Oc4ccccc4)c(C)c3C)c2cc1OC	enzyme activity	inhibitor		1 µM	inhibition	4%
Nc1ncnc2occ(-c3ccc(NC(=O)Nc4cc(C(F)(F)F)ccc4F)cc3)c12	cell-free assay	inhibitor		20 µM	remaining signal	52%
CCCOc1ccc(OC)c(F)c1C(=O)c1ccc(C(=O)N[C@@H]2CNC[C@H]2NC(=O)c2ccc3[nH]ncc3c2)cc1	enzyme activity	inhibitor		10 µM	remaining activity	70%
Cc1cc(NC(=O)c2cccc3cc(-c4cccc5[nH]nc(N)c45)ccc23)ccc1F	enzyme activity	inhibitor		0.1 µM	activity vs control	86%
CNC(=O)c1ccc(Nc2ncc(C(F)(F)F)c(NCc3nccnc3N(C)S(C)(=O)=O)n2)cc1	cell-free assay		competition with immobilised ligand	0.1 µM	remaining binding	64%
CN(C)C1CCN(CC#Cc2nn(C3CCCC3)c3nc(NCc4ccccc4)ncc23)C1 (stereo not drawn)	enzyme activity	inhibitor	FRET	10 µM	inhibition	-8%
N#Cc1ccc(Nc2ccc3[nH]c(=O)[nH]c3c2)c(Cl)c1	cell-free assay		competition with immobilised ligand	1 µM	remaining binding	56%
Cc1ccc(NC(=O)c2ccc(C)c(C(F)(F)F)c2)cc1C#Cc1nn(C2CCC(O)CC2)c2ncnc(N)c12 (stereo not drawn)	cell-free assay			10 µM	remaining signal	100%
O=C(Nc1cccnn1)N1CC(C/C=C/c2cncc(Oc3ccc(C(F)(F)F)cn3)n2)C1	cell-free assay		competition with immobilised ligand	1 µM	remaining binding	100%
CNC(=O)c1cc(Oc2ccc(NC(=O)Nc3ccc(Cl)c(C(F)(F)F)c3)cc2)ccn1	enzyme activity	inhibitor		10 µM	inhibition	2%
